This is one part of a sample in which hits are shown more often than they occur.
CHOP inhibitor = inhibitors of CHOP induction in ER stress response | CHO-K1 CHOP-promoter luciferase, tunicamycin-induced, 15-18 h | inhibition, % at 10 µM | 3.8% of 220,000 active;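 active = compounds that reduced the stress-induced luciferase reporter signal by more than about 70% of percent inhibition, limit read from the data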;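 note: 0% = tunicamycin plus vehicle and 100% = wells without tunicamycin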
TLR4-MyD88 BLA = inhibitors of human TLR4-MyD88 binding. inhibition, % at 8.4 µM. HeLa CL3-4 TLR4/MyD88 BLA complementation, FRET ratio. 0.18% of 200,000 active. O00206+Q99836; in the data active = inhibition above about 25%;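 note: 0% = vehicle and 100% = reference inhibitor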
TLR9-MyD88 inh = blocks human TLR9 binding to MyD88 | Q9NR96+Q99836 | CHO BLA complementation TLR9-MyD88, CCF4 FRET ratio | inhibition, % at 4.98 µM | 0.21% of 340,000 active | AID 504734;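 active = inhibition above the mean over all tested compounds plus 3 SD, cut at about 21% in these data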;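 note: 0% = DMSO only wells and 100% = clavulanate BLA inhibitor control wells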
UPR CHOP act = apoptotic UPR (CHOP) activation | CHO-CHOP luciferase reporter, luminescence; percent of tunicamycin response over DMSO baseline | activation, % at 10 µM | 0.34% of 330,000 active | AID 449763;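 active = at 10 µM dose, activation of 40% or more, normalized to positive control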;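 note: 100% = tunicamycin at 10 µg/mL and 0% = DMSO alone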
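Assay system: CHO-CHOP cells, stable luciferase reporter of PERK-eIF2a-CHOP signalling / Buffer or medium: F12 plus 10% serum / Compound dosing: one dose, 10 µM in 0.5% DMSO / Times: 6 h compound treatment, 37 °C / Technique: luciferase luminescence / Read-out: % reporter activation, DMSO baseline versus tunicamycin full activation / Benchmarks: tunicamycin and DMSO controls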
XBP1 UPR activ = adaptive UPR (XBP1) activation; 0.33% of 330,000 active; activation, % at 20 µM; CHO-XBP1 luciferase reporter, IRE1-XBP1 UPR activation, luminescence; percent of tunicamycin response, DMSO as zero;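 active = versus positive control, 20 µM dose yields 30% or more activation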;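 note: 100% = tunicamycin at 10 µg/mL and 0% = DMSO only wells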
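Assay system: IRE1-XBP1 luciferase reporter CHO line. Input: 1000 cells/well. Buffer or medium: F12 with 10% serum. Doses: 20 µM, 1% DMSO. Times: overnight seeding at 37 °C, 6 h compound treatment at 37 °C. Technique: Steady-Glo luciferase glow luminescence, 10 min after reagent addition.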
NOD2 RIPK2 PPI = inhibitors of human NOD2-RIPK2 interaction | O43353 | CHO BLA complementation NOD2-RIPK2, CCF4 ratio | inhibition, % at 4.98 µM | 0.38% of 360,000 active | AID 624267; in the data active = inhibition above about 21%;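 note: 0% = vehicle only and 100% = reference blocker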
Starred values were filed as active, the others as inactive.

For COCC(=O)N/N=C/c1c(C)[nH]n(-c2ccccc2)c1=O the results were CHOP inhibitor 73*, TLR4-MyD88 BLA 4, UPR CHOP act 7, XBP1 UPR activ -2 and NOD2 RIPK2 PPI -7.
Screening CCN(CC)C(=O)C1=C(C)N(Cc2ccc(OC)cc2)C(=O)C(CC(=O)NCc2cccs2)C1 (stereo not given) returned TLR9-MyD88 inh 7 and NOD2 RIPK2 PPI -15.
Cc1cccc(C)c1OCC(O)CN1CCC(CN2C(=O)c3cccc4cccc(c34)C2=O)CC1 (stereo not given) was read as CHOP inhibitor 79*, TLR4-MyD88 BLA -1, TLR9-MyD88 inh -6, UPR CHOP act 6, XBP1 UPR activ -1 and NOD2 RIPK2 PPI 9.
Screening CCC1CCCCN1S(=O)(=O)c1ccc(NC(=O)c2ccncc2)cc1 (stereo not given) returned TLR9-MyD88 inh -2, UPR CHOP act 3, XBP1 UPR activ -2 and NOD2 RIPK2 PPI 5.
For COC1OCC(O)C(OC(=O)c2ccccc2)C1OC(=O)c1ccccc1 (stereo not given) the results were TLR9-MyD88 inh -9 and NOD2 RIPK2 PPI -11.
`Cc1ccc(C)c(/C=C/C(=O)c2ccccc(=O)c2O)c1` gave CHOP inhibitor 93*, TLR4-MyD88 BLA 3, TLR9-MyD88 inh -3 and NOD2 RIPK2 PPI 4.
Screening Cc1c(C)n(CC(O)CNc2ccccc2)c2ccccc12 (stereo not given) returned CHOP inhibitor 90*, TLR4-MyD88 BLA -8, TLR9-MyD88 inh 1, UPR CHOP act 0, XBP1 UPR activ -4 and NOD2 RIPK2 PPI -3.
`Cc1cccc2cc(CN(Cc3ccc(F)cc3)C(=O)N(C)C)c3nnnn3c12` gave CHOP inhibitor 90*, TLR4-MyD88 BLA -12, TLR9-MyD88 inh 3, UPR CHOP act -1, XBP1 UPR activ -3 and NOD2 RIPK2 PPI 3.
`CC(C)(C)C1CCC(OC(=O)c2cncc(Br)c2)CC1` (stereo not given) gave CHOP inhibitor 6, TLR4-MyD88 BLA 0, TLR9-MyD88 inh -4, UPR CHOP act 1, XBP1 UPR activ -1 and NOD2 RIPK2 PPI 1.
O=C(Nc1cccnc1)/C(N=Nc1c(Cl)cccc1Cl)=C(\O)c1ccccc1 was read as CHOP inhibitor 12, TLR4-MyD88 BLA -12, TLR9-MyD88 inh -4, UPR CHOP act 0, XBP1 UPR activ 3 and NOD2 RIPK2 PPI 5.
`COC(=O)c1c(NC(=O)Cc2cccs2)sc2c1CCC(C)C2` (stereo not given) gave CHOP inhibitor -4, TLR4-MyD88 BLA 7, TLR9-MyD88 inh -3, UPR CHOP act 5, XBP1 UPR activ 25 and NOD2 RIPK2 PPI -2.
For CC(=O)Nc1sc(N/N=C\c2ccc(O)cc2)nc1-c1cccs1 the results were CHOP inhibitor -26, TLR9-MyD88 inh 0, UPR CHOP act 4, XBP1 UPR activ -3 and NOD2 RIPK2 PPI 0.
Screening Cc1ccccc1N=CC1=C(O)c2ccccc2C1=O returned CHOP inhibitor 78*, TLR4-MyD88 BLA -10, TLR9-MyD88 inh -9, UPR CHOP act -5, XBP1 UPR activ -7 and NOD2 RIPK2 PPI -3.
Screening COc1cccc(NC(=S)N(CCC(C)C)C2CCN(C(C)=O)CC2)c1 returned TLR9-MyD88 inh -1, UPR CHOP act 2, XBP1 UPR activ -5 and NOD2 RIPK2 PPI -7.
Cc1ccc2c(c1)NC(=O)C(CC(=O)NCCCN1CCN(c3cc(Cl)ccc3C)CC1)O2 (stereo not given) was read as CHOP inhibitor 79*, TLR4-MyD88 BLA -3, TLR9-MyD88 inh -5, UPR CHOP act 1, XBP1 UPR activ -3 and NOD2 RIPK2 PPI 4.
For Cc1cc(C)c(C)c(OCCCCn2cnc3ccccc3c2=O)c1 the results were CHOP inhibitor 91*, TLR4-MyD88 BLA -8, TLR9-MyD88 inh 1, UPR CHOP act 0, XBP1 UPR activ -1 and NOD2 RIPK2 PPI 2.
`OCCCNc1ncnc2c1ncn2[C@H]1CN(C2CCCC2)C[C@@H](CO)O1` gave NOD2 RIPK2 PPI -6.
`COc1ccc2oc3cc(Cl)ccc3c(=O)c2c1` gave NOD2 RIPK2 PPI 5.
COC(=O)c1ccc(N2CCC(c3cc(-c4ccc(OC)cc4)n[nH]3)CC2)c([N+](=O)[O-])c1 was read as CHOP inhibitor 79*, TLR4-MyD88 BLA 4, TLR9-MyD88 inh -1, UPR CHOP act 5, XBP1 UPR activ 8 and NOD2 RIPK2 PPI -7.
CC1(C(=O)Nc2ccc3c(c2)OCCO3)CN(S(C)(=O)=O)CC(=O)N1Cc1cccc(C(F)(F)F)c1 (stereo not given) was read as NOD2 RIPK2 PPI -8.
Screening O=C(CC[C@H]1O[C@@H](n2ccc(=O)[nH]c2=O)[C@H](O)[C@@H]1O)NCc1cccc2ccccc12 returned NOD2 RIPK2 PPI -13.
For COc1ccc(S(=O)(=O)/N=C2/C=CC(=O)C(C)=C2C)cc1 the results were CHOP inhibitor 82*, TLR4-MyD88 BLA -8, TLR9-MyD88 inh 4, UPR CHOP act -1, XBP1 UPR activ -2 and NOD2 RIPK2 PPI -11.
C/C(=N\NC(=O)c1cccc(F)c1)c1ccc(Br)s1 was read as CHOP inhibitor -31, TLR4-MyD88 BLA 11, TLR9-MyD88 inh 4, UPR CHOP act -1, XBP1 UPR activ 9 and NOD2 RIPK2 PPI 2.
CCN1C(=O)/C(=C2/Sc3ccc(OC)cc3N2C)SC1=Nc1ccc(C(C)=O)cc1 was read as TLR4-MyD88 BLA 1.
Screening C[C@@H]1CN([C@@H](C)CO)C(=O)CCCn2nncc2CO[C@@H]1CN(C)C(=O)Nc1ccccc1 returned TLR9-MyD88 inh -1 and NOD2 RIPK2 PPI -4.
COc1ccc(CCNC(=O)C2CCN(Cc3nc(-c4ccccc4C)oc3C)CC2)cc1OC was read as CHOP inhibitor 55, TLR4-MyD88 BLA -7, TLR9-MyD88 inh -11, UPR CHOP act -2, XBP1 UPR activ 0 and NOD2 RIPK2 PPI -5.
`Cc1ccc(-c2noc(CN3CCCCC3)n2)cc1` gave CHOP inhibitor 7, TLR4-MyD88 BLA -16, TLR9-MyD88 inh -1, UPR CHOP act 6, XBP1 UPR activ 1 and NOD2 RIPK2 PPI 1.
For COc1ccc(-c2c(C(F)(F)F)oc3cc(OCC(=O)Nc4ccccc4C(F)(F)F)ccc3c2=O)cc1OC the results were CHOP inhibitor 91*, TLR4-MyD88 BLA -1, TLR9-MyD88 inh 1 and NOD2 RIPK2 PPI -5.
S=c1[nH]nc(-c2ccncc2)n1/N=C/C(Cl)=C\c1ccccc1 was read as CHOP inhibitor 76*, TLR4-MyD88 BLA 1, TLR9-MyD88 inh -7, UPR CHOP act 2, XBP1 UPR activ 4 and NOD2 RIPK2 PPI 5.
Screening COCc1cc(C)nc(NC2CCCCC2)c1C#N returned CHOP inhibitor 82*, TLR4-MyD88 BLA 3, TLR9-MyD88 inh 1, UPR CHOP act -2, XBP1 UPR activ 0 and NOD2 RIPK2 PPI -14.
Screening CCCCNC(=O)c1nc(-c2cc3ccccc3[nH]2)oc1-c1cccc(C(F)(F)F)c1 returned NOD2 RIPK2 PPI -3.
